In ChEMBL document CHEMBL4014308, “Amphiphilic Tobramycin-Lysine Conjugates Sensitize Multidrug Resistant Gram-Negative Bacteria to Rifampicin and Minocycline” (J Med Chem, 2017):
The source made the active and inactive calls. No cut-off for these calls is given here.

Columns and labels:
[1] = test system: Acinetobacter baumannii; assay: Potentiation of minocycline-induced antibacterial activity against multidrug-resistant Acinetobacter baumannii 110193 at 4 ug/ml after 18 hrs by checkerboard assay; format: functional
Method in brief: (§1)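 Checkerboard in Mueller-Hinton broth: antibiotic serially diluted along one axis and adjuvant along the other (10 × 7 matrix). Inoculum from a 0.5 McFarland saline suspension diluted 1:50 in MHB; 18 h at 37 °C, then plate read. MIC is the lowest concentration with no growth. FIC of each agent is its concentration in a no-growth well divided by its MIC alone; FIC index is the sum of both. FIC index ≤0.5 counts as synergy.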

[2] = test system: Pseudomonas aeruginosa; assay: Potentiation of rifampicin-induced antibacterial activity against multidrug/extremely drug-resistant/colistin-susceptible Pseudomonas aeruginosa isolate P262-101856 assessed as fold reduction in rifampicin MIC at 4 ug/ml after 18 hrs by checkerboard assay relative to control; format: functional
Method in brief: (§2)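 Checkerboard in Mueller-Hinton broth, 10 × 7 matrix, with the adjuvant held at 4 µg/mL. Inoculum from a 0.5 McFarland suspension diluted 1:50; 18 h at 37 °C. Antibiotic MIC (lowest concentration with no growth) with adjuvant is compared with the antibiotic MIC alone, giving a fold reduction.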

[3] = test system: Pseudomonas aeruginosa; assay: Potentiation of rifampicin-induced bactericidal activity against Pseudomonas aeruginosa PAO1 at 0.125 times antibacterial MIC after 90 mins; format: functional
Method in brief: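 Combination time-kill in PAO1 (LB, 37 °C). Aliquots taken at 0–360 min, serially diluted in PBS, plated on LB agar, and CFU counted after 20 h at 37 °C.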

[4] = test system: Pseudomonas aeruginosa; assay: Potentiation of rifampicin-induced antibacterial activity against Pseudomonas aeruginosa PAO1 at 4 ug/ml after 18 hrs by checkerboard assay; format: functional
Method in brief: (§3)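 Checkerboard in MHB with a 10 × 7 matrix: antibiotic serially diluted along one axis, adjuvant along the other. Inoculum was a 1:50 dilution of a 0.5 McFarland suspension, incubated 18 h at 37 °C and read on a plate reader. Each FIC is the concentration in a no-growth well divided by the MIC alone; FIC index is their sum, with ≤0.5 taken as synergy.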

[5] = test system: Acinetobacter baumannii; assay: Synergistic antibacterial activity against multidrug-resistant Acinetobacter baumannii 110193 after 18 hrs in presence of rifampicin by checkerboard assay; format: functional; conditions: Acinetobacter baumannii, 110193, 18 h; method in brief: as §3
[6] = test system: Pseudomonas aeruginosa; assay: Potentiation of rifampicin-induced antibacterial activity against multidrug/extremely drug-resistant/colistin-resistant Pseudomonas aeruginosa isolate 91433 assessed as fold reduction in rifampicin MIC at 4 ug/ml after 18 hrs by checkerboard assay relative to control; format: functional; method in brief: as §2
[7] = test system: Escherichia coli; assay: Antibacterial activity against gentamicin-resistant Escherichia coli isolate CAN-ICU 61714 after 18 hrs by microtiter dilution assay; format: functional; conditions: isolate CAN-ICU 61714, 18 h
Method in brief: (§4)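 Broth microdilution following CLSI guidelines. An overnight culture was adjusted to 0.5 McFarland in saline, then diluted 1:50 in Mueller-Hinton broth. This inoculum was added in equal volume to 2-fold serial dilutions of agent in MHB and incubated 18 h at 37 °C. MIC was the lowest concentration with no visible growth.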

[8] = test system: Pseudomonas aeruginosa; assay: Antibacterial activity against gentamicin/tobramycin-resistant Pseudomonas aeruginosa isolate CANWARD-2011 96846 after 18 hrs by microtiter dilution assay; format: functional; conditions: isolate CANWARD-2011 96846, 18 h; method in brief: as §4
[9] = test system: Pseudomonas aeruginosa; assay: Antibacterial activity against multidrug/extremely drug-resistant/colistin-resistant Pseudomonas aeruginosa isolate 101243 after 18 hrs by microtiter dilution assay; format: functional; conditions: isolate 101243, 18 h; method in brief: as §4
[10] = test system: Acinetobacter baumannii; assay: Antibacterial activity against multidrug-resistant Acinetobacter baumannii AB030 after 18 hrs by microtiter dilution assay; format: functional; conditions: AB030, 18 h; method in brief: as §4
[11] = test system: Pseudomonas aeruginosa; assay: Synergistic antibacterial activity against Pseudomonas aeruginosa PAO1 after 18 hrs in presence of trimethoprim by checkerboard assay; format: functional; conditions: PAO1, 18 h
Method in brief: (§5)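 Checkerboard in MHB: antibiotic diluted along one axis and adjuvant along the other (10 × 7 matrix). Inoculum was a 1:50 dilution in MHB of a 0.5 McFarland saline suspension; incubated 18 h at 37 °C. Each FIC = concentration in the no-growth well divided by the MIC alone; FIC index = sum of both FICs. ≤0.5 synergy, 0.5–4 no interaction, ≥4 antagonism.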

[12] = test system: Pseudomonas aeruginosa; assay: Induction of outer membrane permeabilization in Pseudomonas aeruginosa PAO1 at 32 ug/ml after 30 mins by CFDASE staining based fluorescence assay; format: functional
Method in brief: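 Log-phase PAO1 washed in PBS, brought to OD600 0.5 and loaded with 100 µM CFDASE for 30 min at 37 °C, then washed. Cells were exposed to agent for 30 min at 37 °C and supernatant fluorescence read at 488/520 nm. Untreated cells were subtracted; 1% Triton X-100 served as positive control.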

[13] = test system: Pseudomonas aeruginosa; assay: Potentiation of rifampicin-induced antibacterial activity against Pseudomonas aeruginosa PAO750 harboring RND efflux pump/OpmH deletion mutant after 18 hrs by checkerboard assay; format: functional; method in brief: as §1
[14] = test system: Pseudomonas aeruginosa; assay: Disruption of proton motive force in Pseudomonas aeruginosa PAO1 cytoplasmic membrane assessed as repression of bacterial swimming motility after 20 hrs; format: functional
Method in brief: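 Swim plates of 0.3% agar with tryptone 5 g/L and NaCl 2.5 g/L, agent mixed into the medium and plates dried 2 h. PAO1 at 1.0 McFarland in 0.85% saline was point-inoculated at the center, and plates incubated 20 h at 37 °C before swim diameter was imaged.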

[15] = test system: Klebsiella pneumoniae; assay: Synergistic antibacterial activity against multidrug-resistant Klebsiella pneumoniae 116381 after 18 hrs in presence of rifampicin by checkerboard assay; format: functional; conditions: Klebsiella pneumoniae, 116381, 18 h
Method in brief: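 Checkerboard in Mueller-Hinton broth: antibiotic serially diluted along one axis and adjuvant along the other (10 × 7 matrix). Inoculum was overnight culture set to 0.5 McFarland in saline, then diluted 1:50 in broth. Incubated 18 h at 37 °C. MIC was the lowest concentration with no growth. FIC index is the sum of both FICs (combination concentration ÷ MIC alone); ≤0.5 counted as synergy.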

[16] = test system: Pseudomonas aeruginosa; assay: Potentiation of meropenem-induced antibacterial activity against Pseudomonas aeruginosa PAO1 at 4 ug/ml after 18 hrs by checkerboard assay; format: functional; method in brief: as §1
[17] = test system: Acinetobacter baumannii; assay: Synergistic antibacterial activity against multidrug-resistant Acinetobacter baumannii AB030 after 18 hrs in presence of minocycline by checkerboard assay; format: functional; conditions: AB030, 18 h; method in brief: as §3
[18] = test system: Pseudomonas aeruginosa; assay: Potentiation of rifampicin-induced antibacterial activity against multidrug/extremely drug-resistant/colistin-susceptible Pseudomonas aeruginosa isolate P262-101856 at 4 ug/ml after 18 hrs by checkerboard assay; format: functional
Method in brief: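 Checkerboard broth microdilution in MHB: antibiotic serially diluted along one axis, adjuvant along the other (10 × 7 matrix). Inoculum from 0.5 McFarland saline suspension diluted 1:50 in MHB; 18 h at 37 °C. MIC taken as lowest concentration with no growth. FIC per agent = combination MIC/MIC alone; FIC index = sum (≤0.5 synergy).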

[19] = Ratio of cytotoxic concentration against human JIMT1 cells to synergistic concentration for Pseudomonas aeruginosa PAO1 in presence of rifampicin
[20] = test system: Pseudomonas aeruginosa; assay: Synergistic antibacterial activity against Pseudomonas aeruginosa PAO1 after 18 hrs in presence of minocycline by checkerboard assay; format: functional; conditions: PAO1, 18 h; method in brief: as §5
[21] = test system: Pseudomonas aeruginosa; assay: Antibacterial activity against multidrug/extremely drug-resistant/colistin-susceptible Pseudomonas aeruginosa isolate P262-101856 after 18 hrs by microtiter dilution assay; format: functional; conditions: isolate P262-101856, 18 h; method in brief: as §4
[22] = test system: Pseudomonas aeruginosa; assay: Antibacterial activity against multidrug/extremely drug-resistant/colistin-susceptible Pseudomonas aeruginosa isolate P259-96918 after 18 hrs by microtiter dilution assay; format: functional; conditions: isolate P259-96918, 18 h; method in brief: as §4

Cl.Cl.Cl.Cl.Cl.Cl.Cl.NCCCC[C@H](N)C(=O)N(CCCCCCCCCCCCO[C@@H]1[C@@H](O[C@H]2O[C@H](CO)[C@@H](O)[C@H](N)[C@H]2O)[C@H](N)C[C@H](N)[C@H]1O[C@H]1O[C@H](CN)[C@@H](O)C[C@H]1N)Cc1c2ccccc2c(Cl)c2ccccc12
fractional inhibitory concentration index (FICI) [1]: 0.63
fold change (FC) [2]: 64
Activity [3]: Active
fractional inhibitory concentration index (FICI) [4]: 0.094
MIC [5]: 1 mg/L
fold change (FC) [6]: 8
MIC [7]: 32 mg/L
MIC [8]: 32 mg/L
MIC [9]: 16 mg/L
MIC [10]: 64 mg/L
MIC [11]: 2 mg/L
Activity [12]: Active
fractional inhibitory concentration index (FICI) [13]: 0.156
Activity [14]: Dose-dependent effect
MIC [15]: 4 mg/L
fractional inhibitory concentration index (FICI) [16]: 2.031
MIC [17]: 16 mg/L
fractional inhibitory concentration index (FICI) [18]: 0.141
Ratio [19]: 6
MIC [20]: 1 mg/L
MIC [21]: 32 mg/L
MIC [22]: 64 mg/L
